TRPML3 agonist: human mucolipin-3 channel agonism. actives 0.29% (n = 220,000). activation, % at 3 µM. Q8TDD5. HEK293 TRPML3-YFP, Fluo-8 calcium fluorescence; 100% = the carbachol control signal;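 active = activation above its plate's cutoff, the mean activation of the plate's test wells plus 3 SD, cut at about 12% in these data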;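 note: 0% = DMSO only wells and 100% = carbachol wells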
Target sequence (Q8TDD5 whole entry, looked up): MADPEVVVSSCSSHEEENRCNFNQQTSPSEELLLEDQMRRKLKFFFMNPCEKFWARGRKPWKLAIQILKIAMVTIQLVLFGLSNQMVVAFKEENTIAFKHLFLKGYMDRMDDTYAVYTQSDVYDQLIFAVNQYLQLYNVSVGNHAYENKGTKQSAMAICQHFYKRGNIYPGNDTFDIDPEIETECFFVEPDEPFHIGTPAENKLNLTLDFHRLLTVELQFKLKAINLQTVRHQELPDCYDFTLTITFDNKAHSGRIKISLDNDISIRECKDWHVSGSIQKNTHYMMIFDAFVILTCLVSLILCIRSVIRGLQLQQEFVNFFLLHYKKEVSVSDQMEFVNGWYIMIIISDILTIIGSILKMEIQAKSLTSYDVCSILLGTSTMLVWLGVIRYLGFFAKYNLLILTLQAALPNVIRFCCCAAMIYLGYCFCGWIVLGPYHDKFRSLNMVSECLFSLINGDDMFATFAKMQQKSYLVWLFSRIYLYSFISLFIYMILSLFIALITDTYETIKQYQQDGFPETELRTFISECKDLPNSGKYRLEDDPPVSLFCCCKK
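Test system: HEK293 cells stably carrying human TRPML3-YFP; Doses: single dose, 3 µM final nominal compound, 0.3% DMSO final; Schedule: dye loading 1 h 37 °C then 30 min ambient, 125 s read; Technique: Fluo-8 calcium fluorescence; Benchmarks: high control carbachol 87 µM, low control DMSO.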
zfTRPN1 agonist: activates the zebrafish TRPN1 channel | HEK293 zebrafish TRPN1-YFP, Fluo-8 calcium fluorescence; 100% = response to 87 µM carbachol | activation, % at 3 µM | actives 0.18% (n = 220,000);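 active = activation above its plate's cutoff, the mean activation of test wells on that plate plus 3 SD, cut at about 19% in these data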;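 note: 0% = DMSO alone and 100% = 87 µM carbachol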
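Material – zebrafish TRPN1-YFP in HEK293 cells · Doses – 3 µM single point · Schedule – dye 1 h 37 °C plus 30 min RT · Signal – Fluo-8 calcium fluorescence, excitation 470-495 nm, emission 515-575 nm · Read-out – % activation versus carbachol response · Control set – carbachol high, DMSO low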
GPR7 antagonist: antagonists of human GPR7 (neuropeptides B/W receptor 1); GPR7-expressing cells, fluorescence antagonist assay; inhibition, % at 4.4 µM; actives 1.1% (n = 290,000); in the data active = inhibition above about 16%, passing the limit was not always enough;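 note: cells stimulated with the agonist NPW; 0% = agonist with vehicle and 100% = vehicle without agonist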
CHO parental Ca: counter-screen: ATP calcium response change in parental CHO cells. inhibition, % at 5.6 µM. parental CHO-K1, ATP-induced calcium, Fluo-8 fluorescence. actives 0.63% (n = 330,000). AID 463079;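 active = inhibition above that plate's mean sample inhibition plus 3 SD, cut at about 26% in these data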;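 note: 0% = ATP-challenged DMSO wells and 100% = DMSO wells without ATP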
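Material: Parental CHO cells | Reagent: ATP | Compound dosing: Single nominal dose of 5.6 µM per compound | Detection: Intracellular calcium via Fluo-8 no-wash fluorescent dye | Read-out: % inhibition of ATP-induced calcium mobilization | Benchmarks: Low control ATP plus DMSO, high control DMSO only | Replicates: Singlicate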
OX1R antag-1: human HCRTR1 antagonism; actives 0.43% (n = 330,000); O43613; AID 434989; inhibition, % at 5 µM; CHO/OX1R cells, Fluo-8 calcium fluorescence, orexin A;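 active = inhibition above its plate's threshold, mean inhibition of all tested compounds on the plate plus 3 SD, cut at about 37% in these data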;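 note: 0% = orexin A challenge wells and 100% = SB-334867-A antagonist wells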
OX1R antag-2: OX1R (human) antagonism; O43613; OX1R-expressing cells, FRET antagonist read-out; inhibition, % at 6.6 µM; actives 1.8% (n = 330,000); in the data active = inhibition mostly above about 38%, no sharp cut-off; inactive = mostly below about 40%;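 note: 0% = agonist challenge alone and 100% = reference antagonist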
* = called active by the depositor; x = no result given. Hits are enriched below; roughly 3.2% of the tested compounds scored in any of these assays.

SMILES	TRPML3 agonist	zfTRPN1 agonist	GPR7 antagonist	CHO parental Ca	OX1R antag-1	OX1R antag-2
CC(C)OC(=O)NCCOC(=O)Nc1cccc(Cl)c1	0.2	0.7	-4.8	36.5*	48.2*	59.4
CCN1C(=O)N/C(=C/c2ccc(Sc3ccc(C)cc3)o2)C1=O	-0.3	-1.1	7.2	63.9*	61.1*	52.2
CCN(CC(=O)N1CCOCC1)S(=O)(=O)c1ccc(Cl)cc1	x	x	-16.6	-0.9	-14.4	1.0
COc1ccc2c(c1)C(SCC(=O)NCCc1ccc(Cl)cc1)CC(C)(C)O2 (centres undefined)	-0.6	-2.1	-1.5	1.7	-19.6	22.2
Cc1ccccc1C1CCCN(C(=O)c2cc(COc3c(F)cccc3F)on2)C1 (centres undefined)	0.8	-1.8	-10.7	42.9*	-15.6	10.9
CCOc1ccc(NC(=S)N2CCC(NC(=O)c3ccco3)CC2)cc1	x	x	-1.2	-5.4	3.9	8.7
Nc1nc(-c2ccccc2)nc2sc3c(c12)CCCC3	0.3	0.5	-6.8	-9.0	5.6	68.3*
O=C(OCC(=O)N1CCN(S(=O)(=O)c2ccc(Cl)cc2)CC1)c1ccc([N+](=O)[O-])o1	0.2	-0.3	19.8*	-8.0	-11.9	21.0
CCOc1ccc(N=C2NC(=O)SC2CC(=O)OC)cc1 (centres undefined)	0.5	0.8	-8.6	-3.1	12.3	12.8
CSc1nsc(SCC(=O)N2CCc3ccccc32)n1	0.2	-0.5	-5.4	-21.1	-10.7	19.4
CC(NC(=O)CN(c1cccc(C(F)(F)F)c1)S(=O)(=O)c1ccc(Cl)c([N+](=O)[O-])c1)c1ccccc1 (centres undefined)	0.3	0.7	46.0*	36.3*	22.1	4.3
CC(C)OC(=O)Nc1ccc(-c2ccc(NC(=O)OC(C)C)cc2Cl)c(Cl)c1	0.6	1.0	-20.8	-3.6	-26.9	8.1
Nc1nonc1C(=O)NCCN=Cc1ccccc1O	0.9	0.8	9.1	-0.3	-7.4	5.7
Oc1ccc(N=Nc2ccc(Br)cc2)c(O)c1	0.8	2.0	12.5	4.6	-8.7	1.8
O=C(CSc1nnnn1-c1cccc(C(=O)O)c1)NC(c1ccccc1)c1ccccc1	0.6	0.8	-8.4	4.6	6.0	13.4
COc1ccc(NC(=O)c2c(Nc3ccccc3)sc(C(=O)c3ccc(F)cc3)c2N)cc1	-0.1	2.5	-0.3	31.0*	13.8	19.4
O=C1CN(C(=O)COC(=O)c2cccs2)c2ccccc2N1	x	x	x	-11.7	-9.2	2.2
Cc1ccc(C2CC2c2n[nH]c(=S)n2-c2cccc(C)c2)cc1 (centres undefined)	0.0	-2.1	-2.0	-14.7	-26.8	19.8
CCC(CC)C(=O)Nc1cccc(C(=O)Nc2ccc(S(=O)(=O)Nc3ccc(C)cc3)cc2)c1	1.3	3.3	-3.8	10.5	54.7*	54.4*
COc1cc(OC)cc(C(=O)Nn2cc(C(=O)Nc3ccc(F)cc3F)c3ccccc3c2=O)c1	0.3	-0.7	-5.7	-16.2	-2.5	22.8
Cc1cc(NC(=O)c2oc3ccccc3c2C)ccc1-n1cnnn1	-0.9	0.5	-5.0	-17.3	-4.7	38.5*
COc1ccccc1CN1CC(C(=O)NCc2c(F)ccc(C)c2F)CCC1=O (centres undefined)	x	x	18.5	-20.3	-9.9	3.9
O=C(/C=C/c1ccc(Cl)c([N+](=O)[O-])c1)NCc1cccnc1	0.2	1.5	-0.4	-1.5	-7.3	53.1
CC(C)NC(=O)CN1C(=O)CSc2ccc(S(=O)(=O)N3CCCC3)cc21	x	x	3.1	-13.6	-10.2	3.7
CC(=O)c1cccc(S(=O)(=O)NCC2CCCCC2)c1	0.7	0.2	-0.7	-12.1	-22.6	13.7
SMILES	TRPML3 agonist	zfTRPN1 agonist	GPR7 antagonist	CHO parental Ca	OX1R antag-1	OX1R antag-2
O=C(N/N=C/c1ccc2nccnc2c1)c1ccc(Br)cc1	0.8	0.7	-4.1	-23.3	-12.9	21.0
COc1cccc(NC(=O)CN(C)C(=O)c2cn(-c3ccccc3)nc2-c2cccs2)c1	x	x	x	1.3	8.7	51.0*
CNc1nnc(Sc2ncccc2[N+](=O)[O-])s1	0.7	0.8	0.8	-7.7	-0.7	47.5*
COc1cccc(C(=O)Nc2ccccc2)c1	0.0	-0.4	7.1	-2.8	-12.7	24.8
COc1ccc2c(c1)Cc1sc(NC(=O)c3cccs3)nc1-2	0.8	0.4	-7.2	-20.6	-5.4	67.9*
CC(C)NC(=O)Nc1ccc2c(c1)C(=O)N([C@H](C)CO)C[C@H](C)[C@@H](CN(C)S(=O)(=O)c1cn(C)cn1)O2	x	x	x	-4.6	-0.3	2.6
Cc1cn([C@@H](CCCCNC(=O)OC(C)(C)C)C(=O)NCCCCCCCCCCC(=O)N2CCN(C(=O)OC(C)(C)C)CC2)nn1	x	x	x	60.6*	36.2	61.4*
O=C(CCn1c(=O)c2cccn2c2cccnc21)N1CCN(c2cccc(Cl)c2)CC1	x	x	-12.6	-20.7	-32.4	17.2
CC1CCC(C(C)C)C(OC(=O)C[n+]2cc(-c3ccc(Cl)cc3)n3c2CCCCC3)C1 (centres undefined)	-0.5	-0.7	59.0*	18.1	11.8	18.4
CCOc1ccc(Nc2oc(-c3cccs3)nc2C#N)cc1	-0.3	-0.5	-16.1	3.9	19.0	56.8*
Cc1ccc(S(=O)(=O)N2CCN(c3ncnc4sccc34)CC2)cc1	x	x	5.8	37.4*	10.4	20.6
CC(CNC(=O)c1ccccc1Cl)NC(=O)c1ccccc1Cl (centres undefined)	x	x	x	10.9	2.7	1.4
Cc1nnc(N/N=C/c2cccc(OCc3ccc(Cl)c(Cl)c3)c2)n1N	0.5	1.3	-5.4	-8.7	-6.5	43.8*
COCCCNC(=O)/C(C#N)=C/c1c(N2CCN(C)CC2)nc2ccccn2c1=O	x	x	-10.6	-7.4	-18.9	46.7*
CCc1cccc(NC(=O)CCCSc2nc3ccccc3[nH]2)c1	-0.9	2.6	19.0	-20.0	-27.2	21.7
CC1(C)CC(=O)C=C(NC2CCCCCC2)C1	0.1	0.0	14.8*	-11.0	-33.6	9.0
O=C(c1cccc(S(=O)(=O)N2CCN(c3ccc(F)cc3)CC2)c1)N1CCCC(C(F)(F)F)C1 (centres undefined)	x	x	x	37.4*	-3.9	19.8
COc1ccc(/C=N/NC(=O)c2nn(-c3ccccc3)c(=O)c3c(N)scc23)cc1	-0.1	0.5	-8.4	-3.0	0.4	70.0*
CN(Cc1nc2ccccc2c(=O)[nH]1)C(=O)c1cccc(NC(=O)c2cccs2)c1	x	x	x	-21.8	-44.3	12.0
CC(Oc1ccc(Cl)cc1)c1ccnn1S(=O)(=O)c1ccc(Cl)cc1 (centres undefined)	0.1	-0.8	-8.5	-13.4	-15.1	15.1

Compound activity (PubChem BioAssay)
